Screening results from PubChem.
TAAR1 ag: agonists of human TAAR1; Q96RJ0; CHO RD-HGA16 TAAR1, Fluo-8 calcium fluorescence; vehicle wells 0%, saturating PEA agonist 100%; activation, % at 3 µM; hit rate 0.99% among 360,000; AID 624467;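 active = activation above the mean activation of all test compounds in the run plus 3 SD, cut at about 38% in these data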
Target sequence (Q96RJ0 whole entry, looked up): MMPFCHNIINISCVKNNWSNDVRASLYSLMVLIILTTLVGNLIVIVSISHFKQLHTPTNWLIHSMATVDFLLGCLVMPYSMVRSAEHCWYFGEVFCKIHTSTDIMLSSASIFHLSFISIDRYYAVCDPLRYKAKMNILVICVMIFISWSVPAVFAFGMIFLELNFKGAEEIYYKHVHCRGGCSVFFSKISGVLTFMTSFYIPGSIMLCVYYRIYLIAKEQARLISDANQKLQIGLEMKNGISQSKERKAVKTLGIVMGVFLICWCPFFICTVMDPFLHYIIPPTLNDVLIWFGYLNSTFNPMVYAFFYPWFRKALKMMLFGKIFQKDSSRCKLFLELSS
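Test system: RD-HGA16 (CHO) cells co-expressing Gα16 and hTAAR1; dosing: one-point dosing at 3 µM (nominal); timing: 17-24 h seeding, 75 min 37 °C dye, 30 min RT; signal: kinetic Fluo-8 calcium fluorescence; read-out basis: % activation relative to PEA EC100 response; controls: DMSO and PEA EC100; replicates: n 1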
V1R ag counter: activates human V1a receptor in oxytocin agonist counter-screen; hit rate 0.25% among 320,000; CHO-V1R cells, Fluo-8 calcium fluorescence, agonist mode; 0% DMSO, 100% 3 nM vasopressin; activation, % at 3 µM; P37288;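 active = activation above the mean activation of all tested compounds plus 3 SD, per screening run, cut at about 20% in these data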;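 note: signal is peak over basal fluorescence ratio across a 100 second FLIPR read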
OXTR ag: agonists of human oxytocin receptor; P30559; CHO-OTR cells, Fluo-8 calcium fluorescence; normalized: DMSO 0%, oxytocin 100%; activation, % at 3 µM; hit rate 0.32% among 320,000; AID 2435;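 active = activation above the mean of all tested compounds plus 3 SD, cutoff set per screening run, cut at about 20% in these data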;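 note: peak over basal fluorescence ratio from a 100 s FLIPR kinetic read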
TAAR1 antagonist: human TAAR1 antagonism; Q96RJ0; CHO RD-HGA16 TAAR1, Fluo-8 calcium fluorescence, antagonist; inhibition, % at 3 µM; hit rate 1.5% among 360,000; AID 624466;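 active = inhibition above a per-plate cutoff, the mean inhibition of test compounds on that plate plus 3 SD, cut at about 49% in these data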
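Test system – hTAAR1-expressing CHO RD-HGA16 cells, Gα16-coupled · Also added – β-PEA at EC80 concentration, post-compound challenge · Compound – 3 µM, single point · Incubation – dye loading 75 min at 37 °C, then 30 min room temperature · Measured by – Fluo-8 intracellular calcium dye fluorescence, real-time kinetic reads · Benchmarks – vehicle and agonist controls · Replicates – singlicate, one well per test compound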
OXTR potentiator: potentiators of human oxytocin receptor. P30559. CHO-OTR cells, Fluo-8 calcium fluorescence, potentiator mode; 0% = oxytocin EC15, 100% = EC100. activation, % at 3 µM. hit rate 0.061% among 320,000. AID 2445;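 active = activation above that plate's cutoff, the mean activation of tested compounds plus 3 SD, cut at about 6.6% in these data, passing the limit was not always enough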
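Measured by – Fluo-8 calcium dye fluorescence · Test system – human OTR in CHO cells · Dosing – one concentration, 3.0 µM compound · Controls – EC15 oxytocin alone as 0%, 75 nM oxytocin as 100% · Evaluation – normalized max/min fluorescence ratio, % activation · Timing – 6 min pre-incubation, 100 s read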
nonsel antag count: counter-screen for TAAR1 antagonists: nonselective antagonists. shares compounds with TAAR1 antagonist. counterscreen cell line, calcium fluorescence, antagonist mode. inhibition, % at 3 µM. hit rate 77% among 2,400; in the data active = inhibition above about 22%;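 note: CHO-Ga16 host cells stimulated with ATP at an EC80 level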
TAAR1 antag conf: confirmation of human TAAR1 antagonists. shares compounds with TAAR1 antagonist. TAAR1-expressing cells, fluorescence antagonist read-out. inhibition, % at 3 µM. hit rate 40% among 2,400; in the data active = inhibition above about 49%;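 note: CHO-Ga16 host cells challenged with agonist PEA near its EC80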
Ga16 ag counter: counter-screen for TAAR1 antagonists: nonselective Ga16 agonists; shares compounds with TAAR1 antagonist; activation, % at 3 µM; AID 651953; Ga16-expressing cells, calcium fluorescence, agonist counterscreen; hit rate 18% among 2,400; in the data active = activation above about 12%
TAAR1 ag counter: TAAR1 agonism, antagonist counter-screen; hit rate 2% among 2,400; activation, % at 3 µM; AID 651955; shares compounds with TAAR1 antagonist; hTAAR1 cell line, fluorescence activation, agonist mode; in the data active = activation above about 37%;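 note: CHO cells stably expressing TAAR1 with calcium dye readout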
Each line names hits and unclear results; the compound was inactive in the other large screens (follow-up assays come after a bar, where shown). Sampled rows, rich in hits. Any-hit rate of the full collection: about 2.3%.

CN1C(=O)CSc2ccc(NC(=O)Nc3ccccn3)cc21	TAAR1 antagonist 70 | nonsel antag count inactive | TAAR1 antag conf 49 | Ga16 ag counter inactive | TAAR1 ag counter inactive
COc1ccc(NC(=O)C2(C)CCN2C(=O)c2ccccc2CCc2ccccc2)cc1OC (centres undefined)	TAAR1 antagonist 65 (no result: V1R ag counter, OXTR ag, OXTR potentiator) | nonsel antag count inactive | TAAR1 antag conf inactive | Ga16 ag counter inactive | TAAR1 ag counter inactive
CCC(C)Nc1nc(-c2cccc(OC)c2O)nc2ccccc12 (centres undefined)	TAAR1 antagonist 57.2 | nonsel antag count inactive | TAAR1 antag conf inactive | Ga16 ag counter inactive | TAAR1 ag counter inactive
Fc1cc(F)cc(Nc2nc(Cl)nc(NC3CCCC3)n2)c1	TAAR1 antagonist 55.7 | nonsel antag count inactive | TAAR1 antag conf inactive | Ga16 ag counter inactive | TAAR1 ag counter inactive
COc1ccccc1C=NNC(=O)c1ccccc1OCCOc1ccccc1	TAAR1 antagonist 62 | nonsel antag count 21 | TAAR1 antag conf 51 | Ga16 ag counter inactive | TAAR1 ag counter inactive
O=C(Nc1ccc(Cl)c(S(=O)(=O)N2CCOCC2)c1)c1cc(-c2ccccn2)nc2ccccc12	TAAR1 antagonist 63 | nonsel antag count 43 | TAAR1 antag conf 57 | Ga16 ag counter 14 | TAAR1 ag counter inactive
CCCCNCCCOc1ccc(C)cc1Br	none
COC(=O)C1=C(C)N(CC(C)C)C(=S)NC1c1ccc(-c2ccccc2)cc1 (centres undefined)	none (no result: V1R ag counter, OXTR ag, OXTR potentiator)
O=C(NCc1cccc(Cl)c1)c1cccc(S(=O)(=O)N2CCCC2)c1	none
Cc1ccc(NC(=O)CCc2ccccc2)cc1S(=O)(=O)N1CCOCC1	none
CC(C)(C)CN1CCN(Cc2cc3ccccc3[nH]2)CC1CCO (centres undefined)	none
COc1ccccc1Nc1nnc(SCc2nnc(-c3cc(OC)c(OC)c(OC)c3)o2)s1	TAAR1 antagonist 58 | nonsel antag count 25 | TAAR1 antag conf inactive | Ga16 ag counter inactive | TAAR1 ag counter inactive
CCN(CC)S(=O)(=O)c1ccc(/C(O)=C(\C#N)c2nc3ccccc3n2C)cc1	TAAR1 antagonist 63 | nonsel antag count 35 | TAAR1 antag conf 49 | Ga16 ag counter 13 | TAAR1 ag counter inactive
Cc1onc(-c2c(F)cccc2Cl)c1-c1ncc(-c2ccc(Cl)cc2)o1	none (no result: V1R ag counter, OXTR ag, OXTR potentiator)
CN(C(=O)c1cccc(Nc2ccc(-c3ccc4c(c3)OCCO4)nn2)c1)C1CCCCC1	TAAR1 antagonist 54 | nonsel antag count inactive | TAAR1 antag conf inactive | Ga16 ag counter inactive | TAAR1 ag counter inactive
CC(C)=N/N=C1/NC(=O)C(c2ccccc2)S1 (centres undefined)	TAAR1 antagonist 55 (no result: V1R ag counter, OXTR ag, OXTR potentiator) | nonsel antag count inactive | TAAR1 antag conf inactive | Ga16 ag counter inactive | TAAR1 ag counter inactive
COc1cc2nc(Nc3ccc(C)c(Cl)c3)nc(N)c2cc1OC	none
CC(C)N(C(=O)COC(=O)c1cccc(N(C)C)c1)c1ccccc1	none
Cc1ccc(-n2nnnc2SCC(=O)c2c(N)n(C3CC3)c(=O)[nH]c2=O)cc1C	none
CC1(C)CC(=O)C2=C(C1)N(c1ccc(F)cc1)C(N)=C(C#N)C2c1cccs1 (centres undefined)	none
O=C1NC2(CCCCCC2)C(=O)N1Cc1cccc([N+](=O)[O-])c1	TAAR1 antagonist 101 | nonsel antag count inactive | TAAR1 antag conf inactive | Ga16 ag counter inactive | TAAR1 ag counter inactive
COCCn1c(=O)[nH]c2cc(C(=O)Nc3ccc(OC)c(Cl)c3)ccc2c1=O	none (no result: TAAR1 ag, TAAR1 antagonist)
COc1ccc(-c2sc3ccccc3c2C#CCCO)cc1	none
C=CCN1[C@@H](C)[C@@H](c2ccccc2)Oc2c(Cl)cccc2S1(=O)=O	none (no result: V1R ag counter, OXTR ag, OXTR potentiator)
O=C(NCCN1C(=O)S/C(=C\c2ccccc2)C1=O)c1cc(S(=O)(=O)N2CCOCC2)c(Cl)cc1Cl	TAAR1 antagonist 78 | nonsel antag count 50 | TAAR1 antag conf 70 | Ga16 ag counter 19 | TAAR1 ag counter inactive
